High-throughput results as filed in PubChem.
Sampled rows, rich in hits. Any-hit rate of the full collection: about 5.7%.
Mdm2 MdmX PPI: inhibitors of human Mdm2-MdmX association, primary screen, cell-based, luminescence, split luciferase, SaOS-2, uHTS. Protein Mdm4 (Homo sapiens) + E3 ubiquitin-protein ligase Mdm2 (Homo sapiens), …. SaOS-2 split-luciferase Mdm2/MdmX complementation. inhibition, % at 8 µM. 330,000 compounds, 3% hits;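 active = inhibition of at least 50% at 8 µM in the primary screen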
Target sequence (O15151 whole entry, looked up): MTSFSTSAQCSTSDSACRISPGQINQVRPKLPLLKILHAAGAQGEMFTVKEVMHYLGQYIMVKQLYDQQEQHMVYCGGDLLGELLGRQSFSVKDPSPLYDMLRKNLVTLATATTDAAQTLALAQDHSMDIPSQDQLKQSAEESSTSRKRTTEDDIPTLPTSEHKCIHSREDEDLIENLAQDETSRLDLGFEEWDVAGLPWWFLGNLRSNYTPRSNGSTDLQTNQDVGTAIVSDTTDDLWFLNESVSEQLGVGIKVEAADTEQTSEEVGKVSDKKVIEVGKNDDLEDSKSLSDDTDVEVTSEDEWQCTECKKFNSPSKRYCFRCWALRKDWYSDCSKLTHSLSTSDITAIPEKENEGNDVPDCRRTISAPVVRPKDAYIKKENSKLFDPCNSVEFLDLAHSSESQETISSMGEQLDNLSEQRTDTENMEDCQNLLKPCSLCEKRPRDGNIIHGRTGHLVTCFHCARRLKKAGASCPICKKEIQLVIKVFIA
Target sequence (Q00987 whole entry, looked up): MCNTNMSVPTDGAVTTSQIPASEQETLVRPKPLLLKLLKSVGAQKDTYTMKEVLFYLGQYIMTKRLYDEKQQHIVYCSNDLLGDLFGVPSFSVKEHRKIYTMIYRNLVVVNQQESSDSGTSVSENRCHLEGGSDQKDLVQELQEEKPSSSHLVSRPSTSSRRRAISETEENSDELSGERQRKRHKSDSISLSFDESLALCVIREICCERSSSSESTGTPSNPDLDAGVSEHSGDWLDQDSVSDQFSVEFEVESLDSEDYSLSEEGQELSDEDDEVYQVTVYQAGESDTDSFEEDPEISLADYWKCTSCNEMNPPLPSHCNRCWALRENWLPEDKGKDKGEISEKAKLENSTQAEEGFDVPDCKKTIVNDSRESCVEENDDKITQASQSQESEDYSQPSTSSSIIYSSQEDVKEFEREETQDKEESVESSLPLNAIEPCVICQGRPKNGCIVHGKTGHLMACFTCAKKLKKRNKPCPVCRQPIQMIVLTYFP
Beta cell apopt: inhibitors of cytokine-induced beta cell apoptosis, primary screen, luminescence | INS-1E cytokine-induced death, ATP luminescence, 48 h; percent of positive-control rescue, neutral wells zero | protection from apoptosis, % (test concentration not listed) | 300,000 compounds, 0.8% hits | AID 435005, 2010;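 active = Every replicate reaches about 75%, or at least half do and their mean reaches it too, limit read from the data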;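 note: 0% = cytokine-treated negative control wells and 100% = positive control rescue; higher means more ATP so stronger rescue from cytokine killing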
CSC inhib: cancer stem cell viability inhibitors, primary screen, luminescence; 300,000 compounds, 1.1% hits; cancer stem cell-like cells viability; inhibition, % at 7.5 µM; AID 2717, 2010; in the data active = inhibition above about 75%; tested in HMLE shEcad cells
SKKanGAS inh: S. pyogenes SKKanGAS growth inhibitors in kanamycin, primary screen, streptokinase expression inhibitor project, SKKanGAS strain, BacTiter-Glo luminescence | 6 h | inhibition, % at 7.5 µM | 300,000 compounds, 1.3% hits | AID 1662, 2009;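 active = mean replicate score, as percent of positive control median, at least 50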;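 note: strain carries kanamycin resistance gene driven by streptokinase promoter and grows in 40 µg/ml kanamycin; loss of luminescence reflects streptokinase promoter inhibition or plain growth inhibition; 0% = median of DMSO wells and 100% = positive control at its reference dose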
Calb FLC: C. albicans growth inhibition with fluconazole, primary screen, CaCi-2 strain, Alamar Blue fluorescence. C. albicans CaCi-2 (fluconazole-resistant clinical isolate) + fluconazole, 48 h. growth inhibition, % (test concentration not listed). 300,000 compounds, 0.57% hits. AID 1979, 2009;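 active = growth inhibition above about 58% in most replicates, limit read from the data, passing the limit was not always enough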;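 note: all wells also contain fluconazole at 8 µg/ml as a sub-toxic cotreatment; 0% = median of DMSO wells and 100% = median of geldanamycin control wells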
T cruzi repl: inhibitors of intracellular T. cruzi growth, primary screen, luminescence, NIH3T3 host cells; T. cruzi beta-gal in NIH3T3, 90 h; inhibition, % (concentration not given with the values); 300,000 compounds, 1.4% hits; AID 1885, 2009;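 active = mean inhibition across valid replicates above about 55%, limit read from the data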;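 note: signal also drops with host cell toxicity which is not excluded here; 0% = plate median of DMSO wells and 100% = zero luminescence signal; higher percent means less beta-gal luminescence so fewer parasites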
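System: Mouse NIH/3T3 fibroblasts infected with β-gal-expressing T. cruzi Tulahuen C4 | Quantity: NIH/3T3 cells, 5,000 per well | Reagent: 5000 reporter trypomastigotes per well | Dosing: Compound pinned at 50 nL/well, DMSO | Schedule: 3 h host attachment, then at least 90 h co-culture | Detection: GalScreen luminescence, 60 min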
* hit, by the source's call; ? = inconclusive; · = no result given.

SMILES	Mdm2 MdmX PPI	Beta cell apopt	CSC inhib	SKKanGAS inh	Calb FLC	T cruzi repl
O=C(CN1CCN(S(=O)(=O)c2cccc(Cl)c2)CC1)NCC1(N2CCOCC2)CCCCC1	-17	·	·	·	·	·
O=C(COc1cccc(Br)c1)NN=C1c2ccccc2-c2ccccc21	-10	6	9	-14	-36	9
CCOC(=O)c1cc2c(=O)n3ccccc3nc2n(C(C)C)c1=NC(=O)c1c(-c2c(F)cccc2Cl)noc1C	36	5	63	27	19	58*
O=C(NNC(=O)c1cc2cc3ccccc3nc2s1)c1ccc(F)cc1	22	0	-10	-13	43	10
CN(Cc1ccccc1)c1nc(-c2ccc([N+](=O)[O-])cc2)nc2ccccc12	2	23	35	2	-1	23
N#C/C(=C\c1c[nH]c2ccc(Br)cc12)c1ccccn1	49	12	79*	51*	11	2
O=C(NNc1ccccc1)C(CCO)C(=O)NNc1ccccc1	-1	-5	-2	5	100*	3
O=C(NCC(=O)N1CCC2(CC1)NCCc1[nH]cnc12)c1cccc(Cl)c1	17	-6	-2	-3	-7	-6
CC(=O)c1c(C)[nH]c(C(=O)OCc2ccccc2)c1C	6	-13	3	-2	6	7
CCCc1nnc(SCC(=O)NC2CCCC2)n1CCOC	1	-3	·	-7	2	-6
CC(C)(C)OC(=O)N/N=C\c1ccc([N+](=O)[O-])s1	-14	2	-15	12	-6	57*
Cc1cc(C(F)(F)F)n2[nH]c(=O)c(N=Nc3ccccc3)c2n1	3	-2	12	6	26	-4
O=[N+]([O-])c1ccc(N2CCN(C(=S)Nc3cccc(F)c3)CC2)cc1	27	7	-3	-2	-11	-40
CN(C)C1=NC[C@H](Cc2ccccc2)N1CC1CCC(C(C)(C)C)CC1 (stereo not given in full)	37	5	25	1	-18	-3
O=C1Nc2cc(C(=O)N3CCN(c4ccccn4)CC3)ccc2S/C1=C\c1ccccc1	18	-3	6	53*	1	0
Cc1cc(-c2cc(C(=O)O)c3ccccc3n2)c(C)s1	17	-7	-7	-10	80*	-7
O=C(N/N=C/c1ccccc1C(=O)O)c1ccccc1Br	0	4	·	7	15	-15
CCN(CC)S(=O)(=O)c1cccc(NC(=O)CN2C(=O)NC3(CCC(C)CC3)C2=O)c1 (stereo not given)	6	·	·	·	·	·
CCn1c(C)c(/C=N/Nc2nc3ccccc3s2)c2ccccc21	24	·	·	8	4	69*
Cc1ccc(N/C=C(\[N+](=O)[O-])S(=O)(=O)c2ccccc2)cc1	-3	-5	-4	7	-39	?
CC(Oc1ccc(Br)cc1)c1nc2c3ccccc3nc(=S)n2[nH]1 (stereo not given)	9	99*	15	92*	-10	18
COc1ccc(C2SCC(=O)N2CC23CC4CC(CC(C4)C2)C3)cc1 (stereo not given)	20	4	-9	21	-3	61*
O=C(c1ccc2c3c(cccc13)CC2)C1CCCN(Cc2ccccn2)C1 (stereo not given)	25	-5	7	69*	-2	8
O=C(N/N=C\c1ccc([N+](=O)[O-])o1)C1COc2ccccc2O1 (stereo not given)	19	·	9	-6	66	61*
N#C/C(=C\c1c(F)cccc1Cl)c1nn(-c2ccccc2)c(-n2cccc2)c1C#N	12	45	94*	9	-6	41
SMILES	Mdm2 MdmX PPI	Beta cell apopt	CSC inhib	SKKanGAS inh	Calb FLC	T cruzi repl
O=C(Nc1ccc2ccccc2c1)c1ccc(Cl)cc1Cl	-221	-9	10	32	·	11
COc1ccc(-c2cc(C(=O)N/N=C(\C)c3ccco3)c3ccccc3n2)c(OC)c1	6	-10	-2	54*	6	-3
COc1ccc(NC(=O)CN(C)C(=O)c2cccc(S(=O)(=O)Nc3ccc(F)cc3)c2)cc1	-6	-3	·	·	·	·
Cc1cc(-c2c(C)[nH]n(-c3ccc(Cl)cc3)c2=O)n(-c2ccc(Cl)cc2)n1	-1	8	26	101*	41	-40
CC(C)(C)c1nnc(NS(=O)(=O)c2ccc([N+](=O)[O-])cc2)s1	0	6	25	5	-1	-4
Cn1nc(-c2ccccc2F)c2cc(C(=O)Nc3ccc4c(c3)OCCO4)sc21	46	50	77*	26	41	22
CCCCN(C(=O)c1cccs1)C1CCS(=O)(=O)C1 (stereo not given)	13	-1	-4	1	4	0
Cc1ccc(-c2nnc(Nc3ccc(CC(N)=O)cc3)c3ccccc23)cc1	-2	·	·	9	-10	60*
O=[N+]([O-])c1cc(-c2nnc(Nc3ccccc3)c3ccccc23)ccc1N1CCOCC1	40	17	31	21	38	57*
O=C(c1ccc(Cl)cc1)c1cnc(Nc2ccccc2Cl)s1	-109	3	15	75*	58	21
O=C1CCC[C@@H]2Cc3[nH]c4c(Cl)ccc(Cl)c4c3[C@@H]3CCN1[C@H]23	27	-9	4	14	19	64*
CC(=O)Cn1ncc(Br)c(Br)c1=O	·	·	·	-20	11	56*
Cc1cc(C)c2[nH]c(C)c(CN3CCCCCC3)c(=O)c2c1	8	0	-12	-5	-4	27
S=c1[nH]nc(-c2ccccc2)n1/N=C/c1cccs1	-9	-4	0	0	105*	-2
CCOc1cc(CNc2ccc(N(C)C)cc2)cc(Br)c1OCC(=O)NC(C)(C)C	8	-3	-1	19	-12	50
COC(=O)c1c(-c2ccc(C)cc2)csc1NC(=O)Cc1ccc(OC)c(OC)c1	·	·	·	22	6	-11
O=c1oc2cc(O)ccc2cc1-c1nc2c(s1)CCc1ccccc1-2	·	0	83*	·	·	·
Cc1cc2occ(CC(=O)N(CC(C)C)c3c(N)n(Cc4ccccc4)c(=O)[nH]c3=O)c2cc1C	20	-5	-6	-4	-36	-3
CCN(c1ccccc1)S(=O)(=O)c1ccc(C(=O)N(CCCN(C)C)c2nc3c(C)cccc3s2)cc1	27	8	-14	9	0	38
CN1CCN(S(=O)(=O)c2cnccc2N2CCN(c3cccc(Cl)c3)CC2)CC1	14	-1	-13	-6	6	56*
COc1cc(OC)c(OC)cc1CN1CCCC(C(=O)N2CCCCC2)C1 (stereo not given)	9	-4	-5	-5	-9	42
